Rows were chosen to be rich in hits. Some 3.5% of all compounds tested hit in one or more screens of this group.
MrgX1 PAM: human MrgX1 positive allosteric modulation, primary screen | Q96LB2 | 310,000 tested, 0.63% active | MrgX1-HEK293, Fluo-4 calcium flux, FDSS; active compounds read high | AID 588675 | B-score at 10 µM;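 active = plate-corrected calcium response at least 3 library SD above typical, normal starting fluorescence, not activating the receptor alone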;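 note: compound read alongside a low EC10 to EC30 dose of BAM8-22 agonist; peak minus trough fluorescence over baseline measured at the second addition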
Target sequence (Q96LB2 whole entry, looked up): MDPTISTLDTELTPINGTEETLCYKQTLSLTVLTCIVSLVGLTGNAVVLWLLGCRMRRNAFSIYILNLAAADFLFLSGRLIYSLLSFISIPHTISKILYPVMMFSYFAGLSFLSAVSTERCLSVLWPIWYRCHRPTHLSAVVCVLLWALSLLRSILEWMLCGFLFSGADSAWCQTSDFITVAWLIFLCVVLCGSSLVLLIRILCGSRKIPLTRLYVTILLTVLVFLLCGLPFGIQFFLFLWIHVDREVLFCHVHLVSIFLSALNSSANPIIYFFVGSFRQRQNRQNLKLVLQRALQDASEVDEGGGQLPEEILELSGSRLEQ
RGS4 act: potentiators or activators of RGS4. B-score at 10 µM. 310,000 tested, 0.92% active. AID 463111. HEK293 M3R/inducible RGS4, carbachol calcium flux Fluo4; active compounds read low;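 active = B-score of the integrated calcium signal more than 4 SD below the library mean, with starting fluorescence not abnormally high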;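 note: negative B-score means reduced calcium response which marks RGS4 activation or potentiation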
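Material: Inducible-RGS4 HEK293 cells carrying M3 receptor; also added: carbachol at ECmax as muscarinic agonist stimulus; incubation: compound preincubation 20 min at room temperature before agonist; signal: Fluo4-AM (2 µM) calcium-flux fluorescence, kinetic read; measure: integrated calcium ratio converted to B score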
RGS4 block: human RGS4 inhibition; B-score at 10 µM; 310,000 tested, 0.45% active; HEK293 M3R/RGS4 inducible, Fluo-4 calcium flux; active compounds read high; triggered by carbachol at its EC20; P49798; AID 463165;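 active = B-score, a plate-corrected calcium signal, over three deviations above library mean, with baseline fluorescence within five deviations of library mean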;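 note: RGS4 expression induced by doxycycline in cells with stable M3 receptor; B-score is computed from the integrated fluorescence ratio over baseline after carbachol; higher B-score means a larger calcium signal and so more RGS4 inhibition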
Target sequence (P49798 whole entry, looked up): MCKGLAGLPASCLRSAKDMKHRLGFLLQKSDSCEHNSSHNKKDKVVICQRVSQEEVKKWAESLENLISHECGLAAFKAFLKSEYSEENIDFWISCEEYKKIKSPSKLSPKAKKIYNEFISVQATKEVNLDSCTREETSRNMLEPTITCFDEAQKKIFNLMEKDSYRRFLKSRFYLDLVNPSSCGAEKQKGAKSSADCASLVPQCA
MrgX1 antag: blocks BAM8-22 activation of human MrgX1 receptor. MRGX1-HEK293 calcium flux, Fluo-4, BAM8-22 antagonism; active compounds read low. AID 588676. Q96LB2. B-score at 10 µM. 310,000 tested, 1.3% active;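 active = calcium-response B-score plate-corrected more than 3 library SD below zero, starting fluorescence within 5 deviations, no agonist response on first addition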;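 note: peak minus trough fluorescence over baseline after final BAM8-22 challenge near maximal dose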
MrgX1 ag: agonists of human MrgX1 receptor; AID 588627; MrgX1-HEK293 cells, Fluo-4 calcium fluorescence, agonist mode; active compounds read high; Q96LB2; B-score at 10 µM; 310,000 tested, 0.44% active;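 active = calcium response B-score plate-corrected fluorescence ratio at least 3 library SD, with starting fluorescence B-score inside 5 SD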
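Test system: HEK293 cells stably expressing human MrgX1 receptor; Input: fifteen thousand cells per well; Dosing: compound delivered in addition one of three; Schedule: overnight seeding, then 1 h dark dye loading; Technique: Fluo-4 NW calcium fluorescence; Measure: B-scored fluorescence response ratio; Controls: positive and negative controls per plate.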
MrgX1 ag confirm: human MrgX1 agonism, re-confirmation screen; shares compounds with MrgX1 ag; MrgX1-HEK293, Fluo-4 calcium fluorescence, FDSS; activation, % at 10 µM; 600 tested, 78% active;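 active = calcium signal rise, corrected for plate position, at least 3 library SD high, with starting brightness within 5 such deviations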
HEK293 Ca flux: counter-screen for MrgX1 antagonists: effect in parental HEK293 cells | fluorescence ratio F(max-min)/F0 at 10 µM | shares compounds with MrgX1 antag | Fluo-4 calcium fluorescence, FDSS | 4,000 tested, 2% active;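 active = duplicate-averaged calcium fluorescence ratio at least three times the standard deviation of buffer wells, a nonspecific response in parental cells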
HEK293 Ca counter: activity in parental HEK293 cells without MrgX1; shares compounds with MrgX1 antag; parental HEK293 calcium flux, Fluo-4 fluorescence ratio; active compounds read high; fluorescence ratio F(max-min)/F0 at 10 µM; 4,000 tested, 0.4% active;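 active = calcium fluorescence ratio, averaged over duplicates, at least 3 SD of the buffer-well ratio, meaning a nonspecific response in receptor-free cells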;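 note: untransfected parental HEK293 lacking MrgX1 used as counterscreen for MrgX1 allosteric activators; fluorescence change taken during the second addition on a kinetic imager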
HEK293 Ca cntr2: MrgX1 activator counter-screen hit in parental HEK293 cells | shares compounds with MrgX1 antag | Fluo-4 calcium fluorescence (FDSS); active compounds read high | fluorescence ratio F(max-min)/F0 at 10 µM | 4,000 tested, 8.7% active;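 active = calcium fluorescence ratio at least three times the spread of buffer wells, meaning a non-specific response in parental cells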
Starred values were filed as active, the others as inactive; i = inactive; x = no result shown.

SMILES	MrgX1 PAM	RGS4 act	RGS4 block	MrgX1 antag	MrgX1 ag	MrgX1 ag confirm	HEK293 Ca flux	HEK293 Ca counter	HEK293 Ca cntr2
Cc1cccc2c1Sc1ccccc1CC2=O	i	i	i	i	33*	113%*	i	i	i
Cc1ccccc1Nc1c([N+](=O)[O-])cncc1[N+](=O)[O-]	i	i	i	i	i	x	x	x	x
O=C(O)c1cccnc1SCC(=O)N1CCCc2ccccc21	i	i	i	i	36*	i	i	i	i
CCC(O)c1nc2ccccc2n1CCc1ccccc1 (configuration not stated)	i	i	i	i	i	x	x	x	x
CC(=O)Nc1cccc(NC(C)=C(C#N)C#N)c1	i	i	i	i	i	x	x	x	x
Cc1cc(-c2csc(N)n2)c(C)n1C	i	i	i	i	31*	150%*	i	i	i
CCn1c(SCC(=O)NNC(=O)c2ccc(OC)cc2)nnc1-c1ccco1	i	i	i	i	i	x	x	x	x
CCOC(=O)c1[nH]c2ccc(F)cc2c1NC(=O)CCN1CCOCC1	i	i	i	i	i	x	x	x	x
O=C1C(=O)N(Cc2cccs2)c2ccccc21	i	i	i	i	33*	185%*	i	i	i
Cc1ccc2c(cnn2C(=O)CCCC(=O)NC(C)c2ccccc2)c1 (configuration not stated)	i	i	i	i	i	x	x	x	x
COc1ccccc1N(CC(=O)NC1CC2CCC1C2)S(=O)(=O)c1ccc(C)cc1 (configuration not stated)	i	i	i	i	i	x	x	x	x
CC(C)C(=O)Nc1cccc(C(=O)NCc2ccc3c(c2)OCO3)c1	i	i	i	i	i	x	x	x	x
O=C(CSc1nnc(-c2ccccc2)n1Cc1ccco1)NCc1ccc2c(c1)OCO2	i	i	i	i	i	x	x	x	x
CC(C)(C)NC(=O)C(c1ccc(F)cc1)N(Cc1ccccc1Cl)C(=O)c1ccn[nH]1 (configuration not stated)	i	i	i	i	i	x	x	x	x
Cc1[nH][nH]c(=O)c1C(c1ccc(-c2ccc(F)cc2)o1)c1c(C)[nH][nH]c1=O	i	i	i	i	40*	216%*	i	i	46*
CCN(CC)N=Nc1ccc(S(=O)(=O)N2CCSC2C(=O)O)cc1 (configuration not stated)	i	i	i	i	i	x	x	x	x
COC(=O)c1ccc(CO/N=C/c2ccc(OC)cc2)o1	i	i	i	i	i	x	x	x	x
Cc1nn(-c2ccccc2)c2c1C(c1ccc(F)cc1F)C(C#N)=C(N)O2 (configuration not stated)	i	i	i	i	27*	183%*	i	i	i
COc1ccc(OC)c(NC(=O)CSc2nccn2Cc2ccco2)c1	i	i	i	i	i	x	x	x	x
Cc1cc(C(=O)N2CCCC(CCC(=O)N3CCN(c4ccccn4)CC3)C2)c(C)o1 (configuration not stated)	i	i	i	i	i	x	x	x	x
Cc1c(Br)c(O)c(Br)c2sc(=O)oc12	i	x	x	i	33*	149%*	i	i	i
COCCn1c(N)c(Sc2ccc(Cl)cc2)c(=O)[nH]c1=O	i	i	i	i	i	x	x	x	x
CCOC(=O)N1CCN(c2nc(-c3ccc(OC)cc3)no2)CC1	i	i	i	i	74*	i	i	i	i
O=C(NC(=S)NNC(=O)c1ccccc1O)c1ccccc1	i	i	i	i	93*	478%*	i	i	86*
Cc1c(OCC(=O)N2C[C@H]3C[C@@H](C2)c2cccc(=O)n2C3)ccc2c3c(c(=O)oc12)CCC3	i	i	i	i	i	x	x	x	x
SMILES	MrgX1 PAM	RGS4 act	RGS4 block	MrgX1 antag	MrgX1 ag	MrgX1 ag confirm	HEK293 Ca flux	HEK293 Ca counter	HEK293 Ca cntr2
CC(C)Cc1cc(C(=O)N2CCCC(CO)(Cc3ccc(F)cc3F)C2)n[nH]1 (configuration not stated)	i	i	i	i	i	x	x	x	x
Cc1c(OCC(=O)NC2CCN(Cc3ccccc3)CC2)ccc2c3c(c(=O)oc12)CCC3	i	i	i	i	i	x	x	x	x
Cc1cccc(C(=O)NCCC(=O)Nc2ccc(C#N)cc2)c1	i	i	i	i	i	x	x	x	x
Cc1ccc2[nH]c3c(c2c1)CN(C(=O)CN1CCN(c2cccc(C)c2C)CC1)CC3	i	i	i	i	i	x	x	x	x
Oc1ccc(C=Nc2cccc3ccccc23)c(O)c1	i	i	i	i	i	x	x	x	x
Cc1ccc2c(c1)/C(=N/OC(=O)c1ccc(F)cc1)CCS2	i	i	i	i	i	x	x	x	x
COc1ccc(-c2csc(NC(=O)CS(=O)(=O)c3ccc(F)cc3)n2)cc1OC	i	i	i	i	55*	i	i	i	i
COc1cc(SC)ccc1C(=O)Nc1ccc(Cl)cn1	i	i	i	i	40*	i	i	i	i
CC(C)Nc1nc2nonc2nc1Nc1ccccc1	i	i	i	i	29*	175%*	i	i	i
N#Cc1cn(Cc2ccccc2)c2ccccc12	i	i	i	i	30*	161%*	i	i	i
CCOC(=O)c1c(CC(C)C)csc1NC(=O)c1ccccc1C(=O)O	i	i	i	i	37*	220%*	i	i	i
O=C(C#Cc1ccccc1)c1ccco1	i	i	i	i	44*	240%*	i	i	i
COC(=O)C1CCN(S(=O)(=O)c2ccc(NC(C)=O)cc2)CC1	i	i	i	i	i	x	x	x	x
CCC(CC)c1nc(C#N)c(NCc2ccccc2)o1	i	i	i	i	27*	230%*	i	i	50*
